{"source": "ChEMBL document CHEMBL1121965", "about": "“Nonsteroidal estrogens: synthesis and estrogen receptor binding affinity of derivatives of (3R*,4S*)-3,4-bis(4-hydroxyphenyl)hexane (hexestrol) and (2R*,3S*)-2,3-bis(4-hydroxyphenyl)pentane (norhexestrol) functionalized on the side chain” (J Med Chem, 1982)", "data": [{"biological_target": "Estrogen receptor (Ovis aries) (UniProt P49885+Q9TU15)", "assay": "The ratio of association constant for estrogen receptor using [3H]estradiol as a tracer, relative to estradiol", "type": "protein assay", "outline": "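Competitive binding: lamb uterine cytosol supplied estrogen receptor, [3H]estradiol served as tracer, and free tracer was removed from bound by charcoal-dextran adsorption. Relative association constants were expressed against estradiol set at 100.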", "values": [{"compound": "CC[C@H](c1ccc(O)cc1)[C@@H](C(=O)C[N+]#N)c1ccc(O)cc1", "RAC": 10.9}, {"compound": "CCC(c1ccc(O)cc1)C(CCO)c1ccc(O)cc1", "note": "(centres undefined)", "RAC": 15}, {"compound": "CCCCC(=O)C[C@@H](c1ccc(O)cc1)[C@H](CC)c1ccc(O)cc1", "RAC": 9.4}, {"compound": "CCC(c1ccc(O)cc1)C(CCBr)c1ccc(O)cc1", "note": "(centres undefined)", "RAC": 71}, {"compound": "CC[C@H](c1ccc(O)cc1)[C@@H](C)c1ccc(O)cc1", "RAC": 137}, {"compound": "CCCCCOC(=O)C(c1ccc(O)cc1)C(CC)c1ccc(O)cc1", "note": "(centres undefined)", "RAC": 61}, {"compound": "CCCCCNC(=O)C[C@@H](c1ccc(O)cc1)[C@H](CC)c1ccc(O)cc1", "RAC": 0.15}, {"compound": "CC[C@H](c1ccc(O)cc1)[C@@H](CC)c1ccc(O)cc1", "RAC": 300}, {"compound": "CC[C@H](c1ccc(O)cc1)[C@@H](CC(=O)C[N+]#N)c1ccc(O)cc1", "RAC": 2.8}, {"compound": "CC[C@H](c1ccc(O)cc1)[C@@H](CF)c1ccc(O)cc1", "RAC": 129}, {"compound": "CCCCCOC(=O)CC(c1ccc(O)cc1)C(CC)c1ccc(O)cc1", "note": "(centres undefined)", "RAC": 3.8}, {"compound": "CC[C@H](c1ccc(O)cc1)[C@@H](C(N)=O)c1ccc(O)cc1", "RAC": 0.2}, {"compound": "CC[C@H](c1ccc(O)cc1)[C@@H](C(C)=O)c1ccc(O)cc1", "RAC": 58}, {"compound": "CC[C@H](c1ccc(O)cc1)[C@@H](CBr)c1ccc(O)cc1", "RAC": 150}, {"compound": "CC[C@H](c1ccc(O)cc1)[C@@H](CO)c1ccc(O)cc1", "RAC": 8.9}, {"compound": "CC[C@H](c1ccc(O)cc1)[C@@H](CI)c1ccc(O)cc1", "RAC": 127}, {"compound": "CCCCC(=O)[C@@H](c1ccc(O)cc1)[C@H](CC)c1ccc(O)cc1", "RAC": 81}, {"compound": "CCC(c1ccc(O)cc1)C(CCF)c1ccc(O)cc1", "note": "(centres undefined)", "RAC": 129}, {"compound": "CCC(c1ccc(O)cc1)C(CCI)c1ccc(O)cc1", "note": "(centres undefined)", "RAC": 60}, {"compound": "CC[C@H](c1ccc(O)cc1)[C@@H](CC(=O)OC)c1ccc(O)cc1", "RAC": 19}, {"compound": "CC[C@H](c1ccc(O)cc1)[C@@H](CC(C)=O)c1ccc(O)cc1", "RAC": 21}, {"compound": "CCCCCNC(=O)[C@@H](c1ccc(O)cc1)[C@H](CC)c1ccc(O)cc1", "RAC": 0.29}, {"compound": "CC[C@H](c1ccc(O)cc1)[C@@H](CC(N)=O)c1ccc(O)cc1", "RAC": 0.09}, {"compound": "CCC(c1ccc(O)cc1)C(C(=O)OC)c1ccc(O)cc1", "note": "(centres undefined)", "RAC": 70}]}]}
